Measured values taken from the RNAGym collection of RNA variant scans (doi:10.1038/nmeth.2970).

B1: NELF-E aptamer (parent)
chain: CCCAACGACUGCCGAGCGAGAUUACGCUUGAGCGCCCCACUGAGGAUGCCCACGGGCGAUUGGGGCACGG

Variants of: B1
Assay: HiTS-RAP
Settings: with NELF-E (Drosophila)
How it was run: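 Aptamer DNA templates bearing a T7 promoter and a ter site were sequenced on an Illumina GAIIx flowcell. T7 RNA polymerase then transcribed them in situ, and GST-Tus halted transcription over 30 minutes at 37°C. After a 30-minute room-temperature equilibration with NELF-E-mOrange at 0.064 to 1000 nM in HEPES binding buffer, clusters were imaged, using only the first binding curve. Intensities normalised to sequencing intensity were averaged per sequence and fitted with weighted Hill fits to give Kd, retaining only fits whose variance stayed under 1,000,000.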

| Variant | Kd |
| --- | --- |
| C9G G42U | 7.6 nM |
| C9G G44A | 17.8 nM |
| C9G G44U | 9.09 nM |
| C9G G45A | 35.6 nM |
| C9G G45U | 5.69 nM |
| C9G G48A | 8.11 nM |
| C9G G54A | 17 nM |
| C9G G54U | 6.83 nM |
| C9G G55A | 10.3 nM |
| C9G G55U | 8.84 nM |
| C9G G56A | 7.64 nM |
| C9G G56U | 6.71 nM |
| C9G G62A | 26.9 nM |
| C9G G62U | 10 nM |
| C9G G63A | 15.9 nM |
| C9G G63U | 10.3 nM |
| C9G G64A | 8.13 nM |
| C9G G64C | 5.75 nM |
| C9G G64U | 8.07 nM |
| C9G G65A | 4.83 nM |
| C9G G65C | 16.4 nM |
| C9G G65U | 7.11 nM |
| C9G U10A | 6.51 nM |
| C9G U10C | 5.98 nM |

| Variant | Kd |
| --- | --- |
| C9G U10G | 5.46 nM |
| C9G U22C | 6.33 nM |
| C9G U22G | 5.5 nM |
| C9G U23A | 6.12 nM |
| C9G U23C | 4.37 nM |
| C9G U23G | 5.35 nM |
| C9G U28A | 5.64 nM |
| C9G U28C | 9.43 nM |
| C9G U28G | 6.8 nM |
| C9G U29A | 6.02 nM |
| C9G U29C | 6.28 nM |
| C9G U29G | 5.58 nM |
| C9G U41A | 79.4 nM |
| C9G U41C | 80.7 nM |
| C9G U41G | 6.14 nM |
| C9G U47A | 11.9 nM |
| C9G U47G | 5.29 nM |
| C9G U60C | 11.4 nM |
| C9G U60G | 6.72 nM |
| C9G U61A | 35.2 nM |
| C9G U61C | 89.2 nM |
| C9U | 5.19 nM |
| C9U A19G | 5.01 nM |
| C9U A24G | 5.62 nM |

| Variant | Kd |
| --- | --- |
| C9U C12G | 6.92 nM |
| C9U C13G | 5.59 nM |
| C9U C13U | 5.14 nM |
| C9U C17G | 6.19 nM |
| C9U G11U | 5.56 nM |
| C9U G14A | 6.66 nM |
| C9U G14U | 6.79 nM |
| C9U G16U | 7.34 nM |
| C9U G20U | 7.82 nM |
| C9U G65U | 6.78 nM |
| C9U U10G | 5.19 nM |
| C9U U22G | 5.55 nM |
| C9U U23G | 5.63 nM |
| C9U U29G | 5.3 nM |
| C9U U41G | 5.98 nM |
| U10A | 4.9 nM |
| U10A A15G | 3.62 nM |
| U10A A19G | 6.65 nM |
| U10A A24G | 5.63 nM |
| U10A A31G | 9.84 nM |
| U10A A31U | 5.78 nM |
| U10A A39G | 11.6 nM |
| U10A A67G | 4.3 nM |
| U10A A67U | 9.22 nM |

| Variant | Kd |
| --- | --- |
| U10A C12G | 6.47 nM |
| U10A C13G | 5.83 nM |
| U10A C53U | 5.03 nM |
| U10A C57U | 5.96 nM |
| U10A G11U | 7.2 nM |
| U10A G14A | 7.05 nM |
| U10A G14U | 6.38 nM |
| U10A G16U | 5.86 nM |
| U10A G26A | 5.22 nM |
| U10A U22G | 5.49 nM |
| U10A U23C | 5.46 nM |
| U10A U23G | 5.54 nM |
| U10A U29C | 5.24 nM |
| U10A U29G | 5.61 nM |
| U10A U61A | 26 nM |
| U10C | 4.6 nM |
| U10C A19G | 4.87 nM |
| U10C A24G | 5.38 nM |
| U10C A67U | 5.45 nM |
| U10C C12G | 5.94 nM |
| U10C C13G | 5.55 nM |
| U10C C53U | 3.84 nM |
| U10C C57U | 4.92 nM |
| U10C G11U | 5.91 nM |

| Variant | Kd |
| --- | --- |
| U10C G14U | 4.95 nM |
| U10C G16U | 5.14 nM |
| U10C G55A | 8.56 nM |
| U10C G55U | 9.22 nM |
| U10C G64A | 9.5 nM |
| U10C U22G | 5.75 nM |
| U10C U23G | 5.12 nM |
| U10C U29C | 7.71 nM |
| U10C U29G | 6.02 nM |
| U10C U61A | 33.1 nM |
| U10C U61C | 41.4 nM |
| U10G | 4.49 nM |
| U10G A15C | 3.77 nM |
| U10G A15G | 4.72 nM |
| U10G A15U | 5.99 nM |
| U10G A19G | 5.12 nM |
| U10G A19U | 4.96 nM |
| U10G A21C | 4.39 nM |
| U10G A21G | 5.45 nM |
| U10G A21U | 5.53 nM |
| U10G A24C | 4.94 nM |
| U10G A24G | 5.18 nM |
| U10G A24U | 6.04 nM |
| U10G A31C | 6.21 nM |

| Variant | Kd |
| --- | --- |
| U10G A31G | 6.79 nM |
| U10G A31U | 5.87 nM |
| U10G A39C | 19.7 nM |
| U10G A39G | 10.1 nM |
| U10G A39U | 24.6 nM |
| U10G A43C | 75.8 nM |
| U10G A43G | 18.8 nM |
| U10G A43U | 75.2 nM |
| U10G A46G | 38.8 nM |
| U10G A46U | 65.4 nM |
| U10G A52C | 5.8 nM |
| U10G A52G | 4.22 nM |
| U10G A52U | 14.9 nM |
| U10G A59G | 57.3 nM |
| U10G A59U | 71.4 nM |
| U10G A67C | 5.03 nM |
| U10G A67G | 5.45 nM |
| U10G A67U | 6.91 nM |
| U10G C12A | 5.88 nM |
| U10G C12G | 5.4 nM |
| U10G C12U | 4.41 nM |
| U10G C13A | 5.77 nM |
| U10G C13G | 4.78 nM |
| U10G C13U | 4.7 nM |

| Variant | Kd |
| --- | --- |
| U10G C17A | 5.07 nM |
| U10G C17G | 4.78 nM |
| U10G C17U | 4.88 nM |
| U10G C25A | 4.07 nM |
| U10G C25G | 5.26 nM |
| U10G C25U | 5.86 nM |
| U10G C27A | 5.02 nM |
| U10G C27G | 4.93 nM |
| U10G C27U | 3.87 nM |
| U10G C33A | 5.76 nM |
| U10G C33G | 5.96 nM |
| U10G C33U | 5.07 nM |
| U10G C35A | 7.32 nM |
| U10G C35G | 6.33 nM |
| U10G C35U | 16.3 nM |
| U10G C36A | 9.48 nM |
| U10G C36G | 6.55 nM |
| U10G C36U | 6.99 nM |
| U10G C37A | 14.8 nM |
| U10G C37G | 6.84 nM |
| U10G C37U | 12.2 nM |
| U10G C38A | 39.8 nM |
| U10G C38G | 7 nM |
